Results: ChEMBL document CHEMBL1152955, “Synthetic resveratrol aliphatic acid inhibits TLR2-mediated apoptosis and an involvement of Akt/GSK3beta pathway” (Bioorg Med Chem, 2009)
The source made the active and inactive calls. No cut-off for these calls is given here.

Experiments:
[1] = Solubility in water; format: physicochemical; settings: buffer
Albumin = Albumin (Homo sapiens, UniProt P02768); assay: Binding affinity to human serum albumin; format: ADME; settings: isolated protein
HEK293 [2] = assay: Inhibition of TLR2 expression in human HEK293 cells at 10 uM treated for 24 hrs measured after serum deprivation by Western blotting; format: functional, cell-based
Procedure, shortened: (§1)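 HEK293 and TLR2-stably-transfected HEK293 cells in RPMI-1640 with 10% heat-inactivated FBS, 37 °C, 5% CO2; compound at 0, 10 or 100 uM for 24 h, then serum deprivation for 0, 12 or 24 h. Equal cell numbers lysed in RIPA buffer, 12% SDS-PAGE, nitrocellulose, anti-TLR2 immunoblot with GAPDH antibody, chemiluminescent detection; mean ± SEM of three independent experiments.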

HEK293 [3] = assay: Inhibition of TLR2 expression in human HEK293 cells at 100 uM treated for 24 hrs measured after serum deprivation by Western blotting; format: functional, cell-based; procedure, shortened: as §1
HEK293 [4] = assay: Inhibition of TLR2 expression in human HEK293 cells stably transfected with TLR2 at 10 uM treated for 24 hrs measured after serum deprivation by Western blotting; format: functional, cell-based; procedure, shortened: as §1
HEK293 [5] = assay: Inhibition of TLR2 expression in human HEK293 cells stably transfected with TLR2 at 100 uM treated for 24 hrs measured after serum deprivation by Western blotting; format: functional, cell-based; procedure, shortened: as §1
[6] = molecular target: Toll-like receptor 2 (Homo sapiens) (UniProt O60603); assay: Inhibition of TLR2-mediated apoptosis in human HEK293 cells at 100 uM treated for 24 hrs measured after 12 hrs of serum deprivation by TUNEL assay; format: cell-based
Procedure, shortened: (§2)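 With or without 100 uM for 24 h, then serum deprivation 0, 12 or 24 h, in HEK293 or TLR2/HEK293 cells (RPMI-1640, 10% heat-inactivated FBS). Nucleosomal DNA fragmentation detected by in situ TUNEL kit; apoptotic and total cells counted in random fields to give percent apoptotic cells; mean ± SEM of three independent experiments.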

[7] = molecular target: Toll-like receptor 2 (Homo sapiens) (UniProt O60603); assay: Inhibition of TLR2-mediated apoptosis in human HEK293 cells at 100 uM treated for 24 hrs measured after 24 hrs of serum deprivation by TUNEL assay; format: cell-based; procedure, shortened: as §2
[8] = molecular target: Toll-like receptor 2 (Homo sapiens) (UniProt O60603); assay: Inhibition of TLR2-mediated apoptosis in human HEK293 cells stably transfected with TLR2 at 100 uM treated for 24 hrs measured after 12 hrs of serum deprivation by TUNEL assay; format: cell-based; procedure, shortened: as §2
[9] = molecular target: Toll-like receptor 2 (Homo sapiens) (UniProt O60603); assay: Inhibition of TLR2-mediated apoptosis in human HEK293 cells stably transfected with TLR2 at 100 uM treated for 24 hrs measured after 24 hrs of serum deprivation by TUNEL assay; format: cell-based; procedure, shortened: as §2
[10] = molecular target: Toll-like receptor 2 (Homo sapiens) (UniProt O60603); assay: Inhibition of TLR2 in human HEK293 cells stably transfected with TLR2 assessed as decrease in Akt phosphorylation level at Ser473 at 10 uM treated for 24 hrs measured after serum deprivation by Western blotting; format: cell-based
Procedure, shortened: (§3)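 Parental HEK293 or TLR2/HEK293 cells (RPMI-1640, 10% heat-inactivated FBS, 37 °C, 5% CO2) exposed to 0, 10 or 100 uM for 24 h, then serum-deprived 0, 12 or 24 h. RIPA lysates of equal cell numbers run on 12% SDS-PAGE; phospho-Akt (Ser473) and total Akt probed by Western blot, milk block, primary antibody overnight at 4 °C.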

[11] = molecular target: Toll-like receptor 2 (Homo sapiens) (UniProt O60603); assay: Inhibition of TLR2 in human HEK293 cells stably transfected with TLR2 assessed as decrease in Akt phosphorylation level at Ser473 at 100 uM treated for 24 hrs measured after serum deprivation by Western blotting; format: cell-based; procedure, shortened: as §3
[12] = molecular target: Toll-like receptor 2 (Homo sapiens) (UniProt O60603); assay: Inhibition of TLR2 in human HEK293 cells assessed as decrease in Akt phosphorylation level at Ser473 at 10 uM treated for 24 hrs measured after serum deprivation by Western blotting; format: cell-based; procedure, shortened: as §3
[13] = molecular target: Toll-like receptor 2 (Homo sapiens) (UniProt O60603); assay: Inhibition of TLR2 in human HEK293 cells assessed as decrease in Akt phosphorylation level at Ser473 at 100 uM treated for 24 hrs measured after serum deprivation by Western blotting; format: cell-based; procedure, shortened: as §3
[14] = molecular target: Toll-like receptor 2 (Homo sapiens) (UniProt O60603); assay: Inhibition of TLR2 in human HEK293 cells stably transfected with TLR2 assessed as decrease in GSK3-beta phosphorylation level at 10 uM treated for 24 hrs measured after serum deprivation by Western blotting; format: cell-based
Procedure, shortened: (§4)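 Cells given 0, 10 or 100 uM for 24 h before 0, 12 or 24 h serum deprivation; HEK293 and TLR2/HEK293 lines cultured in RPMI-1640 plus 10% heat-inactivated FBS. Harvested cells lysed in RIPA buffer, 12% SDS-PAGE, nitrocellulose transfer, immunoblotted for phospho-GSK3beta and total GSK3beta, ECL read-out; mean ± SEM, three independent experiments.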

[15] = molecular target: Toll-like receptor 2 (Homo sapiens) (UniProt O60603); assay: Inhibition of TLR2 in human HEK293 cells stably transfected with TLR2 assessed as decrease in GSK3-beta phosphorylation level at 100 uM treated for 24 hrs measured after serum deprivation by Western blotting; format: cell-based; procedure, shortened: as §4
[16] = molecular target: Toll-like receptor 2 (Homo sapiens) (UniProt O60603); assay: Inhibition of TLR2 in human HEK293 cells assessed as decrease in GSK3-beta phosphorylation level at 10 uM treated for 24 hrs measured after serum deprivation by Western blotting; format: cell-based; procedure, shortened: as §4
[17] = molecular target: Toll-like receptor 2 (Homo sapiens) (UniProt O60603); assay: Inhibition of TLR2 in human HEK293 cells assessed as decrease in GSK3-beta phosphorylation level at 100 uM treated for 24 hrs measured after serum deprivation by Western blotting; format: cell-based; procedure, shortened: as §4

Sequence of Toll-like receptor 2 (Homo sapiens) (O60603 whole entry, the tested form may be a part): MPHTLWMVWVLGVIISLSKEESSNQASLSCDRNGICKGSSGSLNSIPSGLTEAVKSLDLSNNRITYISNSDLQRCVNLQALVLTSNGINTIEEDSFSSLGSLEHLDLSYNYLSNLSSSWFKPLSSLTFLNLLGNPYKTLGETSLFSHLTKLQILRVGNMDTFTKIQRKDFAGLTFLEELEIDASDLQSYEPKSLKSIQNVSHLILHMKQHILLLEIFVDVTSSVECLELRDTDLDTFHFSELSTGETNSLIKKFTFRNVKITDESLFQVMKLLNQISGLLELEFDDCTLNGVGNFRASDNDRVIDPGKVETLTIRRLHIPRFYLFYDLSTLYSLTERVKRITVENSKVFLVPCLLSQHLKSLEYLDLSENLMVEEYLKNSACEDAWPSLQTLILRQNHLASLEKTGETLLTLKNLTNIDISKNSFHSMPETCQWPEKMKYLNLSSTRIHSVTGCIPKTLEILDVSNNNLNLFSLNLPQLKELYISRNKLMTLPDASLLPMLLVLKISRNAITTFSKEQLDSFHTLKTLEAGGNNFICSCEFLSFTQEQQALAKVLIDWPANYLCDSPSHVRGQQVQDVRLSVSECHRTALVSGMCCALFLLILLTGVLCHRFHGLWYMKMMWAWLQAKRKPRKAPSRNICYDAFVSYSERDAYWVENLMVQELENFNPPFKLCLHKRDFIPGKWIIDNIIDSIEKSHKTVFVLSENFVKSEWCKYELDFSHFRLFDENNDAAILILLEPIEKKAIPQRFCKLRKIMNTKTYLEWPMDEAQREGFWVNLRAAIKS
Sequence of Albumin (P02768 whole entry): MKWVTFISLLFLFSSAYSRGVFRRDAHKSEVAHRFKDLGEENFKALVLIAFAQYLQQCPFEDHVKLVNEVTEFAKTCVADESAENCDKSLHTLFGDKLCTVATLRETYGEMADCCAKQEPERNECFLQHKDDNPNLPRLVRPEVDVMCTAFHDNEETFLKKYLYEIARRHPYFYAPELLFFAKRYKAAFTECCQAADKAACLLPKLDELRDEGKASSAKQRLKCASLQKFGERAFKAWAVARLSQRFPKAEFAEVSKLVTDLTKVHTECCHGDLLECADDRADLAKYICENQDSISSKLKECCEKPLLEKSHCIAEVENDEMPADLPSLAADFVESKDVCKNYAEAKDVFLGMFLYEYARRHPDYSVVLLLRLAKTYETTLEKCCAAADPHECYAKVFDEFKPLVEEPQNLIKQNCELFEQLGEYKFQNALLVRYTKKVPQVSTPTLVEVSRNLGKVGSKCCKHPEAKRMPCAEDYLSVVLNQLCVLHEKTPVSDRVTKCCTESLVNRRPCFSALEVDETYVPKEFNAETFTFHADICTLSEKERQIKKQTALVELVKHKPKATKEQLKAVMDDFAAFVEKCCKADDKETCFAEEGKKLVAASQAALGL

SMILES	solubility [1]	fold change (FC) (Albumin)	inhibition (HEK293 [2])	inhibition (HEK293 [3])	inhibition (HEK293 [4])	inhibition (HEK293 [5])	inhibition [6]	inhibition [7]	inhibition [8]	inhibition [9]	Activity [10]	Activity [11]	Activity [12]	Activity [13]	Activity [14]	Activity [15]	Activity [16]	Activity [17]
O=C(O)CCCCCOc1ccc(/C=C/c2cc(O)cc(O)c2)cc1 [RESVERATROL HEXANOIC ACID]	Soluble	40	Active	Active	Active	Active	11%	25%	20%	49%	Active	Active	inactive	inactive	Active	Active	inactive	inactive
O=C(O)COc1ccc(/C=C/c2cc(O)cc(O)c2)cc1	–	–	inactive	inactive	inactive	inactive	–	–	–	–	–	–	–	–	–	–	–	–
